# In ChEMBL document CHEMBL3102776, “Synthesis and biological evaluation of farnesylthiosalicylamides as potential anti-tumor agents” (Bioorg Med Chem, 2014):
# Calls of active or inactive are those of the source. No cut-off for these calls is given here.
# Columns and labels:
# [1] = Cytotoxicity against human H460 cells after 48 hrs by MTT assay; type: functional, cell-based; settings: NCI-H460, 48 h
# Outline: (§1)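 Cells seeded at 10⁴ per well in DMEM with 10% FBS and grown overnight. Compound at a range of concentrations for 48 h, in triplicate. MTT (5 mg mL⁻¹ stock) added for the last 4 h, formazan dissolved in DMSO, absorbance read at 570 nm. Percent inhibition used to derive IC50. Values are mean ± SEM of at least three independent experiments.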
# [2] = Cytotoxicity against human SGC7901 cells after 48 hrs by MTT assay; type: functional, cell-based; settings: SGC-7901, 48 h; outline: as §1
# [3] = system: SMMC-7721; assay: Cytotoxicity against human SMMC7721 cells after 48 hrs by MTT assay; type: functional, cell-based; settings: SMMC-7721, 48 h; outline: as §1
# [4] = system: MCF7; assay: Cytotoxicity against human MCF7 cells after 48 hrs by MTT assay; type: functional, cell-based; settings: MCF7, 48 h; outline: as §1
# [5] = system: EJ; assay: Cytotoxicity against human EJ cells after 48 hrs by MTT assay; type: functional, cell-based; outline: as §1
# [6] = system: SK-OV-3; assay: Cytotoxicity against human SKOV3 cells after 48 hrs by MTT assay; type: functional, cell-based; settings: SK-OV-3, 48 h; outline: as §1
# [7] = Cytotoxicity against human PANC1 cells after 48 hrs by MTT assay; type: functional, cell-based; settings: PANC-1, 48 h; outline: as §1
# [8] = system: SMMC-7721; assay: Induction of apoptosis in human SMMC7721 cells assessed as reduction in Bcl2 level after 48 hrs by Western blotting analysis; type: functional, cell-based
# [9] = system: SMMC-7721; assay: Induction of apoptosis in human SMMC7721 cells assessed as early apoptotic cells at 6 uM after 48 hrs by annexin V-FITC/propidium iodide staining-based flow cytometry (reference value: 3.87%); type: functional
# [10] = system: SMMC-7721; assay: Induction of apoptosis in human SMMC7721 cells assessed as late apoptotic cells at 12 uM after 48 hrs by annexin V-FITC/propidium iodide staining-based flow cytometry (reference value: 1.55%); type: functional
# [11] = system: SMMC-7721; assay: Induction of apoptosis in human SMMC7721 cells assessed as viable cells at 6 uM after 48 hrs by annexin V-FITC/propidium iodide staining-based flow cytometry (reference value: 93.81%); type: functional; settings: SMMC-7721, 48 h, read-out: Activity
# [12] = system: SMMC-7721; assay: Induction of apoptosis in human SMMC7721 cells assessed as viable cells at 12 uM after 48 hrs by annexin V-FITC/propidium iodide staining-based flow cytometry (reference value: 93.81%); type: functional; settings: SMMC-7721, 48 h, read-out: Activity
# [13] = system: SMMC-7721; assay: Induction of apoptosis in human SMMC7721 cells assessed as viable cells at 3 uM after 48 hrs by annexin V-FITC/propidium iodide staining-based flow cytometry (reference value: 93.81%); type: functional; settings: SMMC-7721, 48 h, read-out: Activity
# [14] = system: SMMC-7721; assay: Induction of apoptosis in human SMMC7721 cells assessed as early apoptotic cells at 12 uM after 48 hrs by annexin V-FITC/propidium iodide staining-based flow cytometry (reference value: 3.87%); type: functional
# [15] = system: SMMC-7721; assay: Induction of apoptosis in human SMMC7721 cells after 48 hrs by annexin V-FITC/propidium iodide staining-based flow cytometry; type: functional, cell-based
# [16] = system: SMMC-7721; assay: Inhibition of Ras in human SMMC7721 cells assessed as reduction in phosphorylated ERK1 level at 12 uM after 8 hrs by immunoblotting analysis; type: cell-based
# Outline: (§2)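 SMMC-7721 cells at 1.5 × 10⁵/mL treated with 3.0, 6.0 or 12 µmol/L compound or vehicle for 8 h. Cells lysed, 50 µg protein per lane run on 12% SDS–PAGE gels. Blots probed for total and phospho-ERK1/2 (Thr202/Tyr204), total and phospho-Akt (Ser473), and β-actin. Densitometry relative to β-actin. Means ± SEM of three experiments.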
# [17] = system: SMMC-7721; assay: Induction of apoptosis in human SMMC7721 cells assessed as increase in caspase-3 level after 48 hrs by Western blotting analysis; type: functional, cell-based
# Outline: (§3)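 SMMC-7721 cells treated with or without compound at several concentrations for 48 h. Lysates immunoblotted for Bax, Bcl-2 and caspase-3, with β-actin as loading control. Band levels relative to β-actin quantified by densitometric scanning. Means ± SEM from three separate experiments.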
# [18] = system: SMMC-7721; assay: Inhibition of Ras in human SMMC7721 cells assessed as reduction in phosphorylated ERK1 level after 8 hrs by immunoblotting analysis; type: cell-based; outline: as §2
# [19] = system: SMMC-7721; assay: Induction of apoptosis in human SMMC7721 cells assessed as increase in Bax level after 48 hrs by Western blotting analysis; type: functional, cell-based; outline: as §3
# [20] = system: SMMC-7721; assay: Inhibition of Ras in human SMMC7721 cells assessed as reduction in phosphorylated Akt level after 8 hrs by immunoblotting analysis; type: cell-based; outline: as §2
# [21] = system: SMMC-7721; assay: Inhibition of Ras in human SMMC7721 cells assessed as reduction in phosphorylated ERK2 level at 12 uM after 8 hrs by immunoblotting analysis; type: cell-based; outline: as §2
# [22] = system: SMMC-7721; assay: Induction of apoptosis in human SMMC7721 cells assessed as late apoptotic cells at 6 uM after 48 hrs by annexin V-FITC/propidium iodide staining-based flow cytometry (reference value: 1.55%); type: functional
# [23] = system: SMMC-7721; assay: Induction of apoptosis in human SMMC7721 cells assessed as necrotic cells at 6 uM after 48 hrs by annexin V-FITC/propidium iodide staining-based flow cytometry (reference value: 0.77%); type: functional
# [24] = system: SMMC-7721; assay: Inhibition of Ras in human SMMC7721 cells assessed as reduction in phosphorylated Akt level at 12 uM after 8 hrs by immunoblotting analysis; type: cell-based; outline: as §2
# [25] = system: SMMC-7721; assay: Inhibition of Ras in human SMMC7721 cells assessed as reduction in phosphorylated ERK2 level after 8 hrs by immunoblotting analysis; type: cell-based; outline: as §2
# [26] = Lipophilicity, log P of the compound in 10% PEG400 aqueous solution; type: physicochemical
# [27] = system: SMMC-7721; assay: Induction of apoptosis in human SMMC7721 cells assessed as necrotic cells at 3 uM after 48 hrs by annexin V-FITC/propidium iodide staining-based flow cytometry (reference value: 0.77%); type: functional
# [28] = system: SMMC-7721; assay: Induction of apoptosis in human SMMC7721 cells assessed as necrotic cells at 12 uM after 48 hrs by annexin V-FITC/propidium iodide staining-based flow cytometry (reference value: 0.77%); type: functional
# [29] = Aqueous solubility of the compound in 10% PEG400 aqueous solution after 24 hrs by HPLC analysis; type: physicochemical
# Outline: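 Roughly 20.0 mg of solid in 5 mL of 10% PEG400 in water. Sonicated 10 min, then stirred 24 h at 25 °C in a water bath. Centrifuged 10 min at 10,000 rpm and the supernatant passed through a microporous membrane. Concentration measured by HPLC against a standard curve.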
# [30] = system: SMMC-7721; assay: Induction of apoptosis in human SMMC7721 cells assessed as early apoptotic cells at 3 uM after 48 hrs by annexin V-FITC/propidium iodide staining-based flow cytometry (reference value: 3.87%); type: functional
# [31] = system: SMMC-7721; assay: Induction of apoptosis in human SMMC7721 cells assessed as late apoptotic cells at 3 uM after 48 hrs by annexin V-FITC/propidium iodide staining-based flow cytometry (reference value: 1.55%); type: functional
structure (smiles),measurement,setting,value
CC(C)=CCC/C(C)=C/CC/C(C)=C/CSc1ccccc1C(=O)NCCCCNC(=O)c1ccccc1SC/C=C(\C)CC/C=C(\C)CCC=C(C)C,IC50,[1],> 50 µM
same,IC50,[2],> 50 µM
same,IC50,[3],> 50 µM
same,IC50,[4],45.8 µM
same,IC50,[5],> 50 µM
same,IC50,[6],> 50 µM
same,IC50,[7],> 50 µM
CC(C)=CCC/C(C)=C/CC/C(C)=C/CSc1ccccc1C(=O)NCCNC(=O)c1ccccc1SC/C=C(\C)CC/C=C(\C)CCC=C(C)C,IC50,[1],> 50 µM
same,IC50,[2],> 50 µM
same,IC50,[3],> 50 µM
same,IC50,[4],> 50 µM
same,IC50,[5],> 50 µM
same,IC50,[6],> 50 µM
same,IC50,[7],> 50 µM
CNC(=O)c1cc(Oc2ccc(NC(=O)Nc3ccc(Cl)c(C(F)(F)F)c3)cc2)ccn1 [SORAFENIB],IC50,[1],10.8 µM
same,IC50,[2],11.5 µM
same,IC50,[3],18.7 µM
same,IC50,[4],9.12 µM
same,IC50,[5],22.9 µM
same,IC50,[6],9.25 µM
same,IC50,[7],12.3 µM
CC(C)=CCC/C(C)=C/CC/C(C)=C/CSc1ccccc1C(=O)N1CCNCC1,IC50,[1],26.3 µM
same,IC50,[2],25.7 µM
same,IC50,[3],32.4 µM
same,IC50,[4],34.1 µM
same,IC50,[5],27.5 µM
same,IC50,[6],> 50 µM
same,IC50,[7],22.5 µM
CC(C)=CCC/C(C)=C/CC/C(C)=C/CSc1ccccc1C(=O)N1CCN(C(=O)c2ccccc2SC/C=C(\C)CC/C=C(\C)CCC=C(C)C)CC1,IC50,[1],> 50 µM
same,IC50,[2],> 50 µM
same,IC50,[3],> 50 µM
same,IC50,[4],> 50 µM
same,IC50,[5],> 50 µM
same,IC50,[6],> 50 µM
same,IC50,[7],> 50 µM
CC(C)=CCC/C(C)=C/CC/C(C)=C/CSc1ccccc1C(=O)NCCCNC(=O)c1ccccc1SC/C=C(\C)CC/C=C(\C)CCC=C(C)C,IC50,[1],> 50 µM
same,IC50,[2],> 50 µM
same,IC50,[3],> 50 µM
same,IC50,[4],> 50 µM
same,IC50,[5],> 50 µM
same,IC50,[6],> 50 µM
same,IC50,[7],> 50 µM
CC(C)=CCC/C(C)=C/CC/C(C)=C/CSc1ccccc1C(=O)NCCOCCN,Activity,[8],Dose-dependent effect
same,Activity,[9],29.84%
same,Activity,[10],24.84%
same,viability at 6 µM,[11],49.4%
same,viability at 12 µM,[12],15.3%
same,viability at 3 µM,[13],84%
same,Activity,[14],59.67%
same,Activity,[15],Dose-dependent effect
same,Activity,[16],Active
same,Activity,[17],Dose-dependent effect
same,Activity,[18],Dose-dependent effect
same,IC50,[1],6.89 µM
same,IC50,[2],7.63 µM
same,Activity,[19],Dose-dependent effect
same,Activity,[20],Dose-dependent effect
same,IC50,[3],5.71 µM
same,Activity,[21],Active
same,Activity,[22],18.68%
same,Activity,[23],2.07%
same,Activity,[24],Active
same,Activity,[25],Dose-dependent effect
same,logP,[26],4.85
same,Activity,[27],0.24%
same,IC50,[4],7.29 µM
same,Activity,[28],0.21%
same,IC50,[5],6.13 µM
same,solubility at 24 h,[29],23.8 mg/mL
same,Activity,[30],10.9%
same,Activity,[31],4.85%
same,IC50,[6],6.83 µM
same,IC50,[7],3.78 µM
CC(C)=CCC/C(C)=C/CC/C(C)=C/CSc1ccccc1C(=O)NCCOCCNC(=O)c1ccccc1SC/C=C(\C)CC/C=C(\C)CCC=C(C)C,IC50,[1],43.5 µM
same,IC50,[2],43.8 µM
same,IC50,[3],29 µM
same,IC50,[4],30 µM
same,IC50,[5],27.8 µM
same,IC50,[6],34.4 µM
same,IC50,[7],29.8 µM
